Assay results reported in ChEMBL document CHEMBL1125434, “Preparation and in vitro and in vivo evaluation of quinolones with selective activity against gram-positive organisms” (1992).
Converted amounts (≈) assume the structure as drawn.

How the values were obtained:
Assay type in all cases: functional
Staphylococcus aureus [1] = assay: In vitro minimum inhibitory concentration against Staphylococcus aureus A 5177 using brain-heart infusion agar
Method in brief: (§1)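 Overnight cultures were grown in BHI broth at 36 °C. Twofold dilutions of a 2000 µg/mL stock were made in BHI agar, giving 200–0.005 µg/mL. Plates received about 10^4 organisms and were incubated for 18 h at 36 °C. MIC was the lowest concentration with no visible growth on the plate.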

Streptococcus agalactiae = assay: In vitro minimum inhibitory concentration against Streptococcus agalactiae CMX 508 using brain-heart infusion agar; method in brief: as §1
Streptococcus equinus = assay: In vitro minimum inhibitory concentration against Streptococcus bovis A5169 using brain-heart infusion agar; method in brief: as §1
Streptococcus pyogenes = assay: In vitro minimum inhibitory concentration against Streptococcus pyogenes 930 using brain-heart infusion agar; method in brief: as §1
Pseudomonas aeruginosa [2] = assay: In vitro minimum inhibitory concentration against Pseudomonas aeruginosa A5007 using brain-heart infusion agar; method in brief: as §1
Staphylococcus aureus [3] = assay: In vitro minimum inhibitory concentration against Staphylococcus aureus ATCC 6538P using brain-heart infusion agar; method in brief: as §1
[4] = test system: Staphylococcus epidermidis; assay: In vitro minimum inhibitory concentration against Staphylococcus epidermidis 3159 using brain-heart infusion agar; method in brief: as §1
Klebsiella pneumoniae = assay: In vitro minimum inhibitory concentration against Klebsiella pneumoniae 8045 using brain-heart infusion agar; method in brief: as §1
Staphylococcus aureus [5] = assay: In vitro minimum inhibitory concentration against Staphylococcus aureus NCTC 10649 using brain-heart infusion agar; method in brief: as §1
Acinetobacter = assay: In vitro minimum inhibitory concentration against Acinetobacter CMX 669 using brain-heart infusion agar; method in brief: as §1
Staphylococcus aureus [6] = assay: In vivo antibacterial activity against Staphylococcus aureus NCTC 10649 infected mouse by subcutaneous administration; conditions: sc
Method in brief: (§2)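 Compound was given in water or in dilute NaOH diluted with water, orally or subcutaneously. The dose was split equally between 1 and 5 h post-infection. Groups were 10 mice at ≥3 dose levels. ED50 was calculated from day-6 cumulative mortality by the trimmed Logit method.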

Staphylococcus aureus [7] = assay: In vivo antibacterial activity against Staphylococcus aureus NCTC 10649 infected mouse by oral administration; method in brief: as §2
Escherichia coli = assay: In vitro minimum inhibitory concentration against Escherichia coli Juhl using brain-heart infusion agar; method in brief: as §1
Klebsiella aerogenes = assay: In vitro minimum inhibitory concentration against Enterobacter aerogenes ATCC 13048 using brain-heart infusion agar; method in brief: as §1
Enterococcus faecium = assay: In vitro minimum inhibitory concentration against Enterococcus faecium ATCC 8043 using brain-heart infusion agar; method in brief: as §1
Pseudomonas aeruginosa [8] = assay: In vitro minimum inhibitory concentration against Pseudomonas aeruginosa K799 / WT using brain-heart infusion agar; method in brief: as §1
Staphylococcus aureus [9] = assay: In vitro minimum inhibitory concentration against Staphylococcus aureus CMX 553 using brain-heart infusion agar; method in brief: as §1

Row | Structure (SMILES) | MIC (Staphylococcus aureus [1]) | MIC (Streptococcus agalactiae) | MIC (Streptococcus equinus) | MIC (Streptococcus pyogenes) | MIC (Pseudomonas aeruginosa [2]) | MIC (Staphylococcus aureus [3]) | MIC [4] | MIC (Klebsiella pneumoniae) | MIC (Staphylococcus aureus [5]) | MIC (Acinetobacter) | MIC (Escherichia coli) | MIC (Klebsiella aerogenes) | MIC (Enterococcus faecium) | MIC (Pseudomonas aeruginosa [8]) | MIC (Staphylococcus aureus [9]) | ED50 (Staphylococcus aureus [6]) | ED50 (Staphylococcus aureus [7])
1 | CON=C1CCN(c2nc3c(cc2F)c(=O)c(C(=O)O)cn3-c2ccc(F)cc2F)CC1 | 0.2 µg/mL (≈ 0.448 µM) | 1.56 µg/mL (≈ 3.49 µM) | 6.2 µg/mL (≈ 13.9 µM) | 3.1 µg/mL (≈ 6.94 µM) | 50 µg/mL (≈ 112 µM) | 0.1 µg/mL (≈ 0.224 µM) | 0.39 µg/mL (≈ 0.874 µM) | 3.1 µg/mL (≈ 6.94 µM) | 0.2 µg/mL (≈ 0.448 µM) | 12.5 µg/mL (≈ 28 µM) | 6.2 µg/mL (≈ 13.9 µM) | 12.5 µg/mL (≈ 28 µM) | 3.1 µg/mL (≈ 6.94 µM) | 25 µg/mL (≈ 56 µM) | 0.39 µg/mL (≈ 0.874 µM) | > 8 mg/kg | > 12 mg/kg
2 | O=C(O)c1cn(-c2ccc(F)cc2F)c2cc(N3CCC(=NO)CC3)c(F)cc2c1=O | 0.1 µg/mL (≈ 0.232 µM) | 0.39 µg/mL (≈ 0.904 µM) | 1.56 µg/mL (≈ 3.62 µM) | 0.39 µg/mL (≈ 0.904 µM) | 6.2 µg/mL (≈ 14.4 µM) | 0.05 µg/mL (≈ 0.116 µM) | 0.1 µg/mL (≈ 0.232 µM) | 0.39 µg/mL (≈ 0.904 µM) | 0.1 µg/mL (≈ 0.232 µM) | 1.56 µg/mL (≈ 3.62 µM) | 0.39 µg/mL (≈ 0.904 µM) | 3.1 µg/mL (≈ 7.19 µM) | 0.39 µg/mL (≈ 0.904 µM) | 3.1 µg/mL (≈ 7.19 µM) | 0.1 µg/mL (≈ 0.232 µM) | 3.2 mg/kg | 6 mg/kg
3 | CON=C1CCN(c2cc3c(cc2F)c(=O)c(C(=O)O)cn3-c2ccc(F)cc2F)CC1 | 0.1 µg/mL (≈ 0.225 µM) | 1.56 µg/mL (≈ 3.5 µM) | 6.2 µg/mL (≈ 13.9 µM) | 1.56 µg/mL (≈ 3.5 µM) | > 100 µg/mL | 0.05 µg/mL (≈ 0.112 µM) | 0.1 µg/mL (≈ 0.225 µM) | 3.1 µg/mL (≈ 6.96 µM) | 0.05 µg/mL (≈ 0.112 µM) | 6.2 µg/mL (≈ 13.9 µM) | 0.2 µg/mL (≈ 0.449 µM) | > 100 µg/mL | 3.1 µg/mL (≈ 6.96 µM) | > 100 µg/mL | 0.2 µg/mL (≈ 0.449 µM) | > 8 mg/kg | > 12 mg/kg
4 | O=C(O)c1cn(C2CC2)c2cc(N3CCNCC3)c(F)cc2c1=O [CIPROFLOXACIN] | – | – | – | – | – | – | – | – | – | – | – | – | – | – | – | 1.6 mg/kg | 15.5 mg/kg
5 | NC1CCN(c2nc3c(cc2F)c(=O)c(C(=O)O)cn3-c2ccc(F)cc2F)C1 (stereo unspecified) [TOSUFLOXACIN] | 0.05 µg/mL (≈ 0.124 µM) | 0.39 µg/mL (≈ 0.965 µM) | 0.39 µg/mL (≈ 0.965 µM) | 0.2 µg/mL (≈ 0.495 µM) | 0.78 µg/mL (≈ 1.93 µM) | 0.02 µg/mL (≈ 0.0495 µM) | 0.1 µg/mL (≈ 0.247 µM) | 0.02 µg/mL (≈ 0.0495 µM) | – | 0.1 µg/mL (≈ 0.247 µM) | 0.02 µg/mL (≈ 0.0495 µM) | 0.05 µg/mL (≈ 0.124 µM) | 0.2 µg/mL (≈ 0.495 µM) | 0.78 µg/mL (≈ 1.93 µM) | 0.05 µg/mL (≈ 0.124 µM) | – | –

Continued, in another order:

Row | MIC (Staphylococcus aureus [1]) | MIC (Streptococcus agalactiae) | MIC (Streptococcus equinus) | MIC (Streptococcus pyogenes) | MIC (Pseudomonas aeruginosa [2]) | MIC (Staphylococcus aureus [3]) | MIC [4] | MIC (Klebsiella pneumoniae) | MIC (Staphylococcus aureus [5]) | MIC (Acinetobacter) | MIC (Escherichia coli) | MIC (Klebsiella aerogenes) | MIC (Enterococcus faecium) | MIC (Pseudomonas aeruginosa [8]) | MIC (Staphylococcus aureus [9]) | Structure (SMILES) | ED50 (Staphylococcus aureus [6]) | ED50 (Staphylococcus aureus [7])
6 | 0.1 µg/mL (≈ 0.231 µM) | 0.39 µg/mL (≈ 0.902 µM) | 1.56 µg/mL (≈ 3.61 µM) | 0.78 µg/mL (≈ 1.8 µM) | 6.2 µg/mL (≈ 14.3 µM) | 0.05 µg/mL (≈ 0.116 µM) | 0.1 µg/mL (≈ 0.231 µM) | 0.78 µg/mL (≈ 1.8 µM) | 0.05 µg/mL (≈ 0.116 µM) | 1.56 µg/mL (≈ 3.61 µM) | 0.78 µg/mL (≈ 1.8 µM) | 3.1 µg/mL (≈ 7.17 µM) | 0.39 µg/mL (≈ 0.902 µM) | 6.2 µg/mL (≈ 14.3 µM) | 0.1 µg/mL (≈ 0.231 µM) | CO/N=C1\CCN(c2nc3c(cc2F)c(=O)c(C(=O)O)cn3-c2ccc(F)cc2F)C1 | 4.7 mg/kg | > 12 mg/kg
7 | 0.1 µg/mL (≈ 0.256 µM) | 1.56 µg/mL (≈ 3.99 µM) | 3.1 µg/mL (≈ 7.92 µM) | 1.56 µg/mL (≈ 3.99 µM) | > 100 µg/mL | 0.05 µg/mL (≈ 0.128 µM) | 0.1 µg/mL (≈ 0.256 µM) | 3.1 µg/mL (≈ 7.92 µM) | 0.05 µg/mL (≈ 0.128 µM) | 3.1 µg/mL (≈ 7.92 µM) | 1.56 µg/mL (≈ 3.99 µM) | > 100 µg/mL | 1.56 µg/mL (≈ 3.99 µM) | > 100 µg/mL | 0.1 µg/mL (≈ 0.256 µM) | CON=C1CCN(c2c(F)cc3c(=O)c(C(=O)O)cn(C4CC4)c3c2F)CC1 | – | –
8 | < 0.05 µg/mL | 0.2 µg/mL (≈ 0.479 µM) | 0.39 µg/mL (≈ 0.934 µM) | 0.2 µg/mL (≈ 0.479 µM) | 3.1 µg/mL (≈ 7.43 µM) | < 0.05 µg/mL | < 0.05 µg/mL | 0.2 µg/mL (≈ 0.479 µM) | < 0.05 µg/mL | 0.39 µg/mL (≈ 0.934 µM) | 0.2 µg/mL (≈ 0.479 µM) | 0.78 µg/mL (≈ 1.87 µM) | 0.2 µg/mL (≈ 0.479 µM) | 1.56 µg/mL (≈ 3.74 µM) | < 0.05 µg/mL | O=C(O)c1cn(-c2ccc(F)cc2F)c2cc(N3CC/C(=N/O)C3)c(F)cc2c1=O | 4.1 mg/kg | > 12 mg/kg
9 | 0.05 µg/mL (≈ 0.139 µM) | 0.78 µg/mL (≈ 2.16 µM) | 1.56 µg/mL (≈ 4.33 µM) | 0.78 µg/mL (≈ 2.16 µM) | 3.1 µg/mL (≈ 8.6 µM) | 0.02 µg/mL (≈ 0.0555 µM) | 0.1 µg/mL (≈ 0.278 µM) | 0.1 µg/mL (≈ 0.278 µM) | 0.02 µg/mL (≈ 0.0555 µM) | 0.39 µg/mL (≈ 1.08 µM) | 0.39 µg/mL (≈ 1.08 µM) | 0.78 µg/mL (≈ 2.16 µM) | 0.78 µg/mL (≈ 2.16 µM) | 1.56 µg/mL (≈ 4.33 µM) | 0.05 µg/mL (≈ 0.139 µM) | CO/N=C1\CCN(c2nc3c(cc2F)c(=O)c(C(=O)O)cn3C2CC2)C1 | – | –
10 | 0.05 µg/mL (≈ 0.116 µM) | 0.39 µg/mL (≈ 0.904 µM) | 1.56 µg/mL (≈ 3.62 µM) | 0.39 µg/mL (≈ 0.904 µM) | 6.2 µg/mL (≈ 14.4 µM) | 0.02 µg/mL (≈ 0.0464 µM) | 0.05 µg/mL (≈ 0.116 µM) | 0.78 µg/mL (≈ 1.81 µM) | 0.05 µg/mL (≈ 0.116 µM) | 0.78 µg/mL (≈ 1.81 µM) | 0.78 µg/mL (≈ 1.81 µM) | 3.1 µg/mL (≈ 7.19 µM) | 0.39 µg/mL (≈ 0.904 µM) | 6.2 µg/mL (≈ 14.4 µM) | 0.05 µg/mL (≈ 0.116 µM) | CO/N=C1/CCN(c2cc3c(cc2F)c(=O)c(C(=O)O)cn3-c2ccc(F)cc2F)C1 | – | –
